Assay results gathered from unrelated publications.
Lines come from different studies, so protocols differ. Converted amounts (≈) assume the structure as drawn.

SMILES	target or system	test	test system	conditions	measurement	result
Cc1n[nH]c2ccc3nc(-c4ccc(C(=O)NCCN(C)C)nc4)c4c(c3c12)CCCCC4	K562	cell growth or viability, resazurin	–	72 h	GI50	8.5 µM
CN[C@H](CC(C)C)C(=O)N[C@H]1C(=O)N[C@@H](CC(N)=O)C(=O)N[C@H]2C(=O)N[C@H]3C(=O)N[C@H](C(=O)N[C@H](C(=O)O)c4cc(O)cc(O)c4-c4cc3ccc4O)[C@H](O)c3ccc(c(Cl)c3)Oc3cc2cc(c3O[C@@H]2O[C@H](CO)[C@@H](O)[C@H](O)[C@H]2O[C@H]2C[C@](C)(N)[C@H](O)[C@H](C)O2)Oc2ccc(cc2Cl)[C@H]1O	Staphylococcus epidermidis	microbial growth, broth dilution	–	clinical isolate	MIC90	2 µg/mL
CC(=O)OC[C@H]1O[C@@H](n2cnc(N)nc2=O)[C@H](OC(C)=O)[C@@H]1OC(C)=O	OCI-Ly1	cell growth or viability, ATP luminescence	–	0.1 µM, 5 days	viability	177%
CCCCCCCCCCCCCCCCCCOc1ccc(CC(=O)OCC[N+](CC)(CC)CC)cc1	HOP-62	cell growth or viability, SRB	–	10 µM	inhibition	2.95%
CC1(C)S[C@@H]2[C@H](NC(=O)[C@H](N)c3ccccc3)C(=O)N2[C@H]1C(=O)O	Staphylococcus epidermidis	microbial growth	MRSE	clinical isolate	MIC90	> 128 µg/mL
CCCCCCCCCCCCCCCCCCOc1ccccc1CC(=O)OCC[N+]1(C)CCCC1	HOP-62	cell growth or viability, SRB	–	10 µM	inhibition	46.5%
CN(C)CCNC(=O)c1ccc(-c2nc3ccc4[nH]ncc4c3c3c2CCCC3)s1	K562	cell growth or viability, resazurin	–	72 h	GI50	0.805 µM
Cc1cc(O)cc(Nc2nnc(-c3n[nH]c4ccc(C)cc34)s2)c1	Staphylococcus epidermidis	microbial growth	ATCC12228	–	MIC	201 µg/mL (≈ 596 µM)
CN1CCN(C(=O)c2ccc(-c3nc4ccc5[nH]ncc5c4c4c3CCCC4)cc2)CC1	K562	cell growth or viability, resazurin	–	72 h	GI50	> 10 µM
CC(=O)NC[C@H]1CN(c2ccc(N3CCOCC3)c(F)c2)C(=O)O1	Staphylococcus epidermidis	microbial growth	–	clinical isolate	MIC90	2 µg/mL
CCCCCCCCCCCCCCCCCCOc1cccc(CC(=O)OCC[N+](C)(C)C)c1	HOP-92	cell growth or viability, SRB	–	10 µM	inhibition	12.2%
Cc1n[nH]c2ccc3nc(-c4ccc(C(=O)NCCN(C)C)cc4)c4c(c3c12)CCCCC4	K562	cell growth or viability, resazurin	–	72 h	GI50	2.9 µM
CCCCCCCCCCCCCCCCCCOCC(COP(=O)([O-])OCC[N+](C)(C)C)OC (centres unmarked)	HOP-92	cell growth or viability, SRB	–	10 µM	inhibition	40.1%
O=C(CCCCCCC(=O)Nc1ccccc1)NO	OCI-Ly1	cell growth or viability, ATP luminescence	–	1 µM, 5 days	viability	50.5%
COc1c(N2C[C@@H]3CCCN[C@@H]3C2)c(F)cc2c(=O)c(C(=O)O)cn(C3CC3)c12	Staphylococcus epidermidis	microbial growth, broth dilution	–	clinical isolate	MIC90	2 µg/mL
O=C(/C=C/c1cccc(C(=O)NO)c1)NO	OCI-Ly1	cell growth or viability, ATP luminescence	–	0.5 µM, 5 days	viability	108%
O=C(NCCN1CCCCC1)c1ccc(-c2nc3ccc4[nH]ncc4c3c3c2CCCC3)cc1	K562	cell growth or viability, resazurin	–	72 h	GI50	7.5 µM
Cc1c2c(nn1C)CSCc1cc(n(C)n1)CSc1cc(c3ccccc3c1)OCCCc1c(C(=O)O)n(C)c3c-2c(Cl)ccc13	Staphylococcus epidermidis	microbial growth, broth dilution	–	clinical isolate	MIC90	12.5 µM
COCCCNC(=O)c1ccc(-c2nc3ccc4[nH]ncc4c3c3c2CCCC3)cc1	K562	cell growth or viability, resazurin	–	72 h	GI50	> 10 µM
C=C[C@]1(C)C[C@@H](OC(=O)CS[C@@H]2C[C@H]3CC[C@@H](C2)N3C)[C@]2(C)[C@H](C)CC[C@]3(CCC(=O)[C@H]32)[C@@H](C)[C@@H]1O	Staphylococcus epidermidis	microbial growth	MRSE	clinical isolate	MIC90	0.0625 µg/mL
CN(C)CCNC(=O)c1ccc(-c2nc3ccc4[nH]ncc4c3c3c2CCC3)cc1	K562	cell growth or viability, resazurin	–	72 h	GI50	2.5 µM
CCCCCCCCCCCCCCCCCCOc1cccc(CC(=O)OCC[N+]2(C)CCOCC2)c1	HOP-62	cell growth or viability, SRB	–	10 µM	inhibition	9.38%
Cc1ccc2[nH]nc(-c3nnc(Nc4ccc(C(F)(F)F)cc4)s3)c2c1	Staphylococcus epidermidis	microbial growth	ATCC12228	–	MIC	123 µg/mL (≈ 327 µM)
O=C(Nc1cccc(Br)c1)c1cccc(S(=O)(=O)N2CCCCCC2)c1	OCI-Ly1	cell growth or viability, ATP luminescence	–	0.5 µM, 5 days	viability	157%
CCCCCCCCCCCCCCCCCCOc1ccccc1CC(=O)OCCC[N+](C)(C)C	HOP-62	cell growth or viability, SRB	–	10 µM	inhibition	32.9%
O=C(NCCc1ccccn1)c1ccc(-c2nc3ccc4[nH]ncc4c3c3c2CCCC3)cc1	K562	cell growth or viability, resazurin	–	72 h	GI50	8.4 µM
Cc1ccc2[nH]nc(-c3nnc(Nc4cc(Cl)cc(Br)c4)s3)c2c1	Staphylococcus epidermidis	microbial growth	ATCC12228	–	MIC	210 µg/mL (≈ 498 µM)
CCCCCCCCCCCCCCCCCCOc1ccccc1CC(=O)OCC[N+](C)(C)C	HOP-92	cell growth or viability, SRB	–	10 µM	inhibition	114%
O=C(CCCCCCSc1ccc2ccccc2c1)NO	OCI-Ly1	cell growth or viability, ATP luminescence	–	0.5 µM, 5 days	viability	173%
